V1aR counter: activates human V1a receptor in oxytocin agonist counter-screen; P37288; CHO-V1R cells, Fluo-8 calcium fluorescence, agonist mode; 0% DMSO, 100% 3 nM vasopressin; activation, % at 3 µM; actives 0.25% (n = 320,000); AID 2797;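 active means activation above the mean activation of all tested compounds plus 3 SD, per screening run, cut at about 20% in these data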;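 further: signal is peak over basal fluorescence ratio across a 100 second FLIPR read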
OXTR agonist: agonists of human oxytocin receptor; P30559; actives 0.32% (n = 320,000); CHO-OTR cells, Fluo-8 calcium fluorescence; normalized: DMSO 0%, oxytocin 100%; activation, % at 3 µM;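 active means activation above the mean of all tested compounds plus 3 SD, cutoff set per screening run, cut at about 20% in these data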;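 further: peak over basal fluorescence ratio from a 100 s FLIPR kinetic read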
OX1R antag-1: blocks the human orexin 1 receptor; inhibition, % at 6.6 µM; actives 1.8% (n = 330,000); OX1R-expressing cells, FRET antagonist read-out; O43613; in the data active means inhibition mostly above about 38%, no sharp cut-off; inactive means mostly below about 40%
Target sequence (O43613 whole entry, looked up): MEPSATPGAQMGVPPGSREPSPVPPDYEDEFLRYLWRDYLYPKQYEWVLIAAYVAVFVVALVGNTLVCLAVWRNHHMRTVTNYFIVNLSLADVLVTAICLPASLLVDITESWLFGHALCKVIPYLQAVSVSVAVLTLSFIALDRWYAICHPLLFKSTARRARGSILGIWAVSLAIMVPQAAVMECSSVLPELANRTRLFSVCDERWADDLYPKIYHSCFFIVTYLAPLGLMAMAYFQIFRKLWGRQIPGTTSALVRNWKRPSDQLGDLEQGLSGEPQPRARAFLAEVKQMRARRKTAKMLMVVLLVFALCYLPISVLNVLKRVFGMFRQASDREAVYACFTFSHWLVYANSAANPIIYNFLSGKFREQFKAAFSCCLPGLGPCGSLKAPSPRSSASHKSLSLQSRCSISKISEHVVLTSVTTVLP
OXTR potentiator: potentiators of human oxytocin receptor | P30559 | CHO-OTR cells, Fluo-8 calcium fluorescence, potentiator mode; 0% = oxytocin EC15, 100% = EC100 | activation, % at 3 µM | actives 0.061% (n = 320,000) | AID 2445;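 active means activation above that plate's cutoff, the mean activation of tested compounds plus 3 SD, cut at about 6.6% in these data, passing the limit was not always enough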
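Material: human OTR in CHO cells. Compound: 3.0 µM, one dose. Timing: compound 6 min at room temperature before oxytocin, 100 s read. Evaluation: % activation of max/min ratio relative to oxytocin controls. Replication: single well per compound, singlicate. Signal: Fluo-8 calcium dye fluorescence.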
CHO parental Ca: counter-screen for OX1R antagonists: effect in parental CHO cells. inhibition, % at 5.6 µM. parental CHO-K1, ATP-induced calcium, Fluo-8 fluorescence. actives 0.63% (n = 330,000). AID 463079;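 active means inhibition above that plate's mean sample inhibition plus 3 SD, cut at about 26% in these data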
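Assay system: parental CHO cells; Read-out basis: percent inhibition of ATP-evoked calcium rise, normalized to controls; Benchmarks: ATP and no-ATP DMSO wells; Compound dosing: single nominal dose of 5.6 µM per compound; Signal: Fluo-8 calcium dye fluorescence; Also added: ATP as calcium-mobilizing challenge; Repeats: singlicate.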
OX1R antag-2: antagonists of human orexin 1 receptor; actives 0.43% (n = 330,000); AID 434989; CHO/OX1R cells, Fluo-8 calcium fluorescence, orexin A; inhibition, % at 5 µM; O43613;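 active means inhibition above its plate's threshold, mean inhibition of all tested compounds on the plate plus 3 SD, cut at about 37% in these data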
OX1R HTRF confirm: confirmation of human orexin 1 receptor antagonists, HTRF format; shares compounds with OX1R antag-1; OX1R-expressing cells, HTRF antagonist assay; inhibition, % at 6.6 µM; actives 49% (n = 1,800); AID 492964; in the data active means inhibition above about 55%;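 further: CHO cells expressing OX1R stimulated with orexin A at about EC80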
CHO-K1 HTRF cnt: counter-screen for OX1R antagonists: effect in parental CHO-K1 cells; shares compounds with OX1R antag-1; actives 48% (n = 1,800); HTRF counterscreen; inhibition, % at 6.6 µM; AID 493232; in the data active means inhibition above about 17%
Large screens that a line does not name were inactive (follow-up assays come after a bar, where shown). Hits are enriched below; roughly 2.7% of the tested compounds scored in any of these assays.

CCOc1ccc(-c2nnc(-c3cccs3)o2)cc1	none
CC(C)N1CCc2c(sc(NC(=O)c3nc4ccccc4s3)c2C(N)=O)C1	none
COC(=O)N/N=C/c1ccc([N+](=O)[O-])s1	OX1R antag-1 105.8 | OX1R HTRF confirm inactive | CHO-K1 HTRF cnt 84.9
CCN1CCN(C(=O)c2cc3cc4cc(OC)ccc4nc3s2)CC1	OX1R antag-1 109.7 | OX1R HTRF confirm inactive | CHO-K1 HTRF cnt inactive
COc1cc(C(=O)N2CCCN(c3nc4cc(C)ccc4cc3C#N)CC2)cc(OC)c1OC	OX1R antag-1 79.5 | OX1R HTRF confirm 86.5 | CHO-K1 HTRF cnt inactive
COc1cccc(NC(=S)NCc2ccccc2)c1	none
O=C(NCCN1CCOCC1)c1cc(Sc2ccccc2Cl)nc2ccccc12	OX1R antag-1 91.3 | OX1R HTRF confirm 90.0 | CHO-K1 HTRF cnt inactive
CN(CCO)C1=NS(=O)(=O)c2cc([N+](=O)[O-])ccc21	OX1R antag-1 95.1 | OX1R HTRF confirm 66.3 | CHO-K1 HTRF cnt 93.9
O=C(Cn1cnc2cc([N+](=O)[O-])ccc2c1=O)NCc1ccccc1	OX1R antag-1 95 | OX1R HTRF confirm 55 | CHO-K1 HTRF cnt 62
O=c1c2ccccc2nc2n1CC/C2=C\N1CCN(c2ccc([N+](=O)[O-])cc2)CC1	OX1R antag-1 94.4 | OX1R HTRF confirm inactive | CHO-K1 HTRF cnt 23.0
CC(=O)OC(C)[C@H]1CC[C@H]2[C@@H]3CC[C@H]4C[C@@H](OC(C)=O)CC[C@]4(C)C3=CC[C@]12C (some centres not stated)	none
COc1ccc(NC(=O)C2CCCCN2S(=O)(=O)c2ccc(F)cc2)cc1 (configuration not stated)	OX1R antag-1 87 | OX1R HTRF confirm inactive | CHO-K1 HTRF cnt inactive
CCCN1CCN(c2ccc([N+](=O)[O-])cc2C#N)CC1	OX1R antag-1 83 | OX1R HTRF confirm inactive | CHO-K1 HTRF cnt 46
NC(=O)[C@H]1CC2(CC(c3cccc(NC(=O)[C@H]4CCC(=O)N4)c3)=NO2)CN1C(=O)c1cc([N+](=O)[O-])cc([N+](=O)[O-])c1 (some centres not stated)	OX1R antag-1 91 | OX1R HTRF confirm inactive | CHO-K1 HTRF cnt 57
O=[N+]([O-])c1ccc(Sc2ncc3ccccn23)nc1	none
Cc1ccc(O)c(N=Nc2nccs2)c1	none
CCOc1ccc(OCCSc2nc3ccccc3[nH]2)cc1	none
Cc1noc(C)c1NC(=O)N(C)C[C@H]1Oc2ccc(NS(=O)(=O)c3cn(C)cn3)cc2C(=O)N([C@H](C)CO)C[C@@H]1C	none
O=C1C(=O)c2ccccc2C(O)=C1CCCCl	OX1R antag-1 80 | OX1R HTRF confirm 77 | CHO-K1 HTRF cnt 96
Cc1cc(C(=O)NC2CCCCCCC2)ccc1[N+](=O)[O-]	none
O=C(NCc1cccs1)c1cccn2c(=O)c3sccc3nc12	none
Cc1ccc2nc3c(cc(C(=O)NCCCn4ccnc4)n3C)c(=O)n2c1	OX1R antag-1 80.0 | OX1R HTRF confirm inactive | CHO-K1 HTRF cnt 30.4
FC(F)(F)c1ccccc1-n1c(CN2CCCCC2)n[nH]c1=S	none
CC(O)CNCc1ccccc1C(F)(F)F (configuration not stated)	none
O=C1C(=O)c2ccccc2C([O-])=C1[n+]1ccccc1	OX1R antag-1 171 | OX1R HTRF confirm 60 | CHO-K1 HTRF cnt 108
CNC(=O)C(C#N)(Cc1cc(C(C)=O)ccc1OC)Cc1cc(C(C)=O)ccc1OC	none
CCN(CC)CCn1c2c(c(SCC(=O)Nc3ccc(F)c(F)c3)nc1=O)CCC2	none
CC(C)N(C(=O)Cn1cnc2cc([N+](=O)[O-])ccc2c1=O)C(C)C	OX1R antag-1 141 | OX1R HTRF confirm inactive | CHO-K1 HTRF cnt 93
O=C1c2cccc3cc([N+](=O)[O-])cc(c23)C(=O)N1/N=C/c1ccc(O)cc1O	OX1R antag-1 181 | OX1R HTRF confirm 74 | CHO-K1 HTRF cnt 108
COc1cccc(-n2c(C)nc3c(cnn3-c3ccc(C)cc3)c2=O)c1	none
O=C1C=C(O)CC(c2ccc(Cl)c(Cl)c2)C1 (configuration not stated)	none
CCCCCCSc1ccc(-c2nc3ccc(Cl)cn3c2NCCCC)cc1OC	none
CCOC(=O)N1CCC(NC(=S)Nc2ccc3nc(N4CCN(C)CC4)cc(C)c3c2)CC1	OX1R antag-1 105 | OX1R HTRF confirm inactive | CHO-K1 HTRF cnt inactive
CN1CCN(NC(=O)Nc2cccc(F)c2)CC1	none
NC(=O)c1ccsc1NC(=O)COC(=O)/C=C/c1ccc([N+](=O)[O-])cc1	none
Cc1ccc(-n2c3nc(=O)[nH]c(=O)c-3cc3cc([N+](=O)[O-])ccc32)cc1	OX1R antag-1 84 | OX1R HTRF confirm 56 | CHO-K1 HTRF cnt 65
Cc1nc2ccc([N+](=O)[O-])cc2nc1C	OX1R antag-1 112 | OX1R HTRF confirm 68 | CHO-K1 HTRF cnt 81
Cc1ccc2c(c1)N(CC(=O)NC1CCCCC1C)C(=O)CO2 (configuration not stated)	OX1R antag-1 111.1 | OX1R HTRF confirm inactive | CHO-K1 HTRF cnt inactive
O=C1c2cccc3cc([N+](=O)[O-])cc(c23)C(=O)N1c1nncs1	OX1R antag-1 78 | OX1R HTRF confirm 61 | CHO-K1 HTRF cnt 86
COc1ccccc1C(=O)NC1CCSc2ccccc21 (configuration not stated)	OX1R antag-1 80 | OX1R HTRF confirm 66 | CHO-K1 HTRF cnt inactive
COCCCNC(=O)/C=C1\Sc2ccccc2N(Cc2ccccc2F)C1=O	OX1R antag-1 85.6 | OX1R HTRF confirm 76.6 | CHO-K1 HTRF cnt inactive
COCC(=O)N(C)C[C@H]1N[C@@](C)(C(=O)OC)[C@H]2C(=O)N(Cc3ccccc3)C(=O)[C@@H]12	none
Cn1nc(-c2ccccn2)nc2c(=O)n(C)c(=O)nc1-2	OX1R antag-1 active | OX1R HTRF confirm 91.1 | CHO-K1 HTRF cnt 97.5
COc1ccc(/C=N/NC(=O)CSCC(=O)Nc2ccccc2)cc1	none
COc1ccc(N=Cc2c(O)c3ccccc3n2C(C)=O)cc1	none
Cn1c(SCC(=O)N/N=C/c2cc([N+](=O)[O-])ccc2O)nnc1-c1ccccc1	none
CCN(C(=O)COC(=O)c1cccnc1SC)C1CCS(=O)(=O)C1 (configuration not stated)	none
O=C(Nc1ccc(Cl)cc1)Nc1ccccc1Sc1ncc([N+](=O)[O-])s1	none
